Reference: ChEMBL document CHEMBL1157679, “Substituted aryl malonamates as new serine beta-lactamase substrates: structure-activity studies” (Bioorg Med Chem, 2010)

Columns and labels:
[1] = substrate: CN(Cc1ccccc1)C(=O)CC(=O)Oc1cccc(C(=O)O)c1; assay: (§1) Ratio of Kcat to Km for Actinomadura R39 DD-peptidase; conditions: Actinomadura sp. R39
Procedure, shortened: (§2)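 Steady-state kinetics in 100 mM MOPS, pH 7.5, 25 °C. Substrate stocks were made in DMSO and diluted into buffer to a final DMSO below 5%. Initial rates of enzyme-catalysed turnover were followed spectrophotometrically. Steady-state parameters were derived from these initial rates. Buffer hydrolysis of the substrates was measured separately as pseudo-first-order rate constants.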

[2] = substrate: C[C@H](C(=O)NCc1ccccc1)C(=O)Oc1cccc(C(=O)O)c1; assay: as §1; conditions: Actinomadura sp. R39; procedure, shortened: as §2
[3] = substrate: O=C(O)c1cccc(OC(=O)C2CCN(Cc3ccccc3)C2=O)c1; assay: as §1; conditions: Actinomadura sp. R39; procedure, shortened: as §2
[4] = substrate: O=C(CC(=O)Oc1cccc(C(=O)O)c1)NCc1ccccc1; assay: as §1; conditions: Actinomadura sp. R39; procedure, shortened: as §2
[5] = substrate: O=C(O)c1cccc(OC(=O)C2Cc3ccccc3N(Cc3ccccc3)C2=O)c1; assay: as §1; conditions: Actinomadura sp. R39; procedure, shortened: as §2
[6] = substrate: CO[C@@H](C(=O)NCc1ccccc1)C(=O)Oc1cccc(C(=O)O)c1; assay: as §1; conditions: Actinomadura sp. R39; procedure, shortened: as §2
[7] = substrate: CN(Cc1ccccc1)C(=O)CC(=O)Oc1cccc(C(=O)O)c1; assay: (§3) Activity at Actinomadura R39 DD-peptidase by spectrophotometry; conditions: Actinomadura sp. R39; procedure, shortened: as §2
[8] = substrate: C[C@H](C(=O)NCc1ccccc1)C(=O)Oc1cccc(C(=O)O)c1; assay: as §3; conditions: Actinomadura sp. R39; procedure, shortened: as §2
[9] = substrate: O=C(O)c1cccc(OC(=O)C2CCN(Cc3ccccc3)C2=O)c1; assay: as §3; conditions: Actinomadura sp. R39; procedure, shortened: as §2
[10] = substrate: CO[C@@H](C(=O)NCc1ccccc1)C(=O)Oc1cccc(C(=O)O)c1; assay: as §3; conditions: Actinomadura sp. R39; procedure, shortened: as §2
[11] = substrate: CO[C@H](C(=O)NCc1ccccc1)C(=O)Oc1cccc(C(=O)O)c1; assay: (§4) Activity at Enterobacter cloacae P99 beta-lactamase by spectrophotometry; procedure, shortened: as §2
[12] = substrate: O=C(O)c1cccc(OC(=O)C(Cc2ccccc2)C(=O)NCc2ccccc2)c1; assay: as §4; procedure, shortened: as §2
[13] = substrate: CN(Cc1ccccc1)C(=O)CC(=O)Oc1cccc(C(=O)O)c1; assay: as §4; procedure, shortened: as §2
[14] = substrate: O=C(CC(=O)N(Cc1ccccc1)Cc1ccccc1)Oc1cccc(C(=O)O)c1; assay: as §4; procedure, shortened: as §2
[15] = substrate: C[C@H](C(=O)NCc1ccccc1)C(=O)Oc1cccc(C(=O)O)c1; assay: as §4; procedure, shortened: as §2
[16] = substrate: O=C(O)c1cccc(OC(=O)C2CCN(Cc3ccccc3)C2=O)c1; assay: as §4; procedure, shortened: as §2
[17] = substrate: O=C(CC(=O)Oc1cccc(C(=O)O)c1)NCc1ccccc1; assay: as §4; procedure, shortened: as §2
[18] = substrate: O=C(O)c1cccc(OC(=O)C2Cc3ccccc3N(Cc3ccccc3)C2=O)c1; assay: as §4; procedure, shortened: as §2
[19] = substrate: C[C@@H](C(=O)NCc1ccccc1)C(=O)Oc1cccc(C(=O)O)c1; assay: as §4; procedure, shortened: as §2
[20] = substrate: CO[C@@H](C(=O)NCc1ccccc1)C(=O)Oc1cccc(C(=O)O)c1; assay: as §4; procedure, shortened: as §2
[21] = substrate: CO[C@H](C(=O)NCc1ccccc1)C(=O)Oc1cccc(C(=O)O)c1; assay: (§5) Ratio of Kcat to Km for Enterobacter cloacae P99 beta-lactamase; procedure, shortened: as §2
[22] = substrate: O=C(O)c1cccc(OC(=O)C(Cc2ccccc2)C(=O)NCc2ccccc2)c1; assay: as §5; procedure, shortened: as §2
[23] = substrate: CN(Cc1ccccc1)C(=O)CC(=O)Oc1cccc(C(=O)O)c1; assay: as §5; procedure, shortened: as §2
[24] = substrate: O=C(CC(=O)N(Cc1ccccc1)Cc1ccccc1)Oc1cccc(C(=O)O)c1; assay: as §5; procedure, shortened: as §2
[25] = substrate: C[C@H](C(=O)NCc1ccccc1)C(=O)Oc1cccc(C(=O)O)c1; assay: as §5; procedure, shortened: as §2
[26] = substrate: O=C(O)c1cccc(OC(=O)C2CCN(Cc3ccccc3)C2=O)c1; assay: as §5; procedure, shortened: as §2
[27] = substrate: O=C(CC(=O)Oc1cccc(C(=O)O)c1)NCc1ccccc1; assay: as §5; procedure, shortened: as §2
[28] = substrate: O=C(O)c1cccc(OC(=O)C2Cc3ccccc3N(Cc3ccccc3)C2=O)c1; assay: as §5; procedure, shortened: as §2
[29] = substrate: C[C@@H](C(=O)NCc1ccccc1)C(=O)Oc1cccc(C(=O)O)c1; assay: as §5; procedure, shortened: as §2
[30] = substrate: CO[C@@H](C(=O)NCc1ccccc1)C(=O)Oc1cccc(C(=O)O)c1; assay: as §5; procedure, shortened: as §2
[31] = compound: O=C(CP(=O)(O)Oc1cccc(C(=O)O)c1)NCc1ccccc1; assay: Inhibition of Enterobacter cloacae P99 beta-lactamase assessed as inhibition of cephalothin turnover by spectrophotometry
Procedure, shortened: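 Initial rates of 200 μM cephalothin hydrolysis were measured spectrophotometrically in 100 mM MOPS, pH 7.5, at 25 °C. Compounds were added from DMSO stocks, with final DMSO below 5%.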

[32] = substrate: O=C(O)c1cccc(OC(=O)C(Cc2ccccc2)C(=O)NCc2ccccc2)c1; assay: (§6) Ratio of Kcat to Km for Streptomyces R61 DD-peptidase; conditions: Streptomyces sp. R61; procedure, shortened: as §2
[33] = substrate: CN(Cc1ccccc1)C(=O)CC(=O)Oc1cccc(C(=O)O)c1; assay: as §6; conditions: Streptomyces sp. R61; procedure, shortened: as §2
[34] = substrate: O=C(CC(=O)N(Cc1ccccc1)Cc1ccccc1)Oc1cccc(C(=O)O)c1; assay: as §6; conditions: Streptomyces sp. R61; procedure, shortened: as §2
[35] = substrate: C[C@H](C(=O)NCc1ccccc1)C(=O)Oc1cccc(C(=O)O)c1; assay: as §6; conditions: Streptomyces sp. R61; procedure, shortened: as §2
[36] = substrate: O=C(O)c1cccc(OC(=O)C2CCN(Cc3ccccc3)C2=O)c1; assay: as §6; conditions: Streptomyces sp. R61; procedure, shortened: as §2
[37] = substrate: O=C(CC(=O)Oc1cccc(C(=O)O)c1)NCc1ccccc1; assay: as §6; conditions: Streptomyces sp. R61; procedure, shortened: as §2
[38] = substrate: O=C(O)c1cccc(OC(=O)C2Cc3ccccc3N(Cc3ccccc3)C2=O)c1; assay: as §6; conditions: Streptomyces sp. R61; procedure, shortened: as §2
[39] = substrate: C[C@@H](C(=O)NCc1ccccc1)C(=O)Oc1cccc(C(=O)O)c1; assay: as §6; conditions: Streptomyces sp. R61; procedure, shortened: as §2
[40] = substrate: CO[C@@H](C(=O)NCc1ccccc1)C(=O)Oc1cccc(C(=O)O)c1; assay: as §6; conditions: Streptomyces sp. R61; procedure, shortened: as §2
[41] = substrate: C[C@H](C(=O)NCc1ccccc1)C(=O)Oc1cccc(C(=O)O)c1; assay: (§7) Activity at Streptomyces R61 DD-peptidase by spectrophotometry; conditions: Streptomyces sp. R61; procedure, shortened: as §2
[42] = substrate: O=C(O)c1cccc(OC(=O)C2CCN(Cc3ccccc3)C2=O)c1; assay: as §7; conditions: Streptomyces sp. R61; procedure, shortened: as §2
[43] = substrate: O=C(CC(=O)Oc1cccc(C(=O)O)c1)NCc1ccccc1; assay: as §7; conditions: Streptomyces sp. R61; procedure, shortened: as §2
[44] = substrate: O=C(O)c1cccc(OC(=O)C2Cc3ccccc3N(Cc3ccccc3)C2=O)c1; assay: as §7; conditions: Streptomyces sp. R61; procedure, shortened: as §2
[45] = substrate: C[C@@H](C(=O)NCc1ccccc1)C(=O)Oc1cccc(C(=O)O)c1; assay: as §7; conditions: Streptomyces sp. R61; procedure, shortened: as §2
[46] = substrate: CO[C@@H](C(=O)NCc1ccccc1)C(=O)Oc1cccc(C(=O)O)c1; assay: as §7; conditions: Streptomyces sp. R61; procedure, shortened: as §2

B1: D-alanyl-D-alanine carboxypeptidase (Actinomadura sp. R39), P39045 (protein)
chain: MKQSSPEPLRPRRTGGRGGARRAAALVTIPLLPMTLLGASPALADASGARLTELREDIDAILEDPALEGAVSGVVVVDTATGEELYSRDGGEQLLPASNMKLFTAAAALEVLGADHSFGTEVAAESAPGRRGEVQDLYLVGRGDPTLSAEDLDAMAAEVAASGVRTVRGDLYADDTWFDSERLVDDWWPEDEPYAYSAQISALTVAHGERFDTGVTEVSVTPAAEGEPADVDLGAAEGYAELDNRAVTGAAGSANTLVIDRPVGTNTIAVTGSLPADAAPVTALRTVDEPAALAGHLFEEALESNGVTVKGDVGLGGVPADWQDAEVLADHTSAELSEILVPFMKFSNNGHAEMLVKSIGQETAGAGTWDAGLVGVEEALSGLGVDTAGLVLNDGSGLSRGNLVTADTVVDLLGQAGSAPWAQTWSASLPVAGESDPFVGGTLANRMRGTAAEGVVEAKTGTMSGVSALSGYVPGPEGELAFSIVNNGHSGPAPLAVQDAIAVRLAEYAGHQAPEGARMMRGPVQGSGELECSWVQAC
Question: Which results are given for B1?
Answer: kcat/Km [1]: 3 M⁻¹ s⁻¹; kcat/Km [2]: 7.28 ×10² /s/M; kcat/Km [3]: 8 M⁻¹ s⁻¹; kcat/Km [4]: < 1.5 M⁻¹ s⁻¹; kcat/Km [5]: < 20 M⁻¹ s⁻¹; kcat/Km [6]: 5 ×10⁴ /s/M; Km [7]: > 1000 µM; kcat [7]: > 3 ×10⁻³ /s; Km [8]: > 1000 µM; kcat [8]: > 0.73 s⁻¹; Km [9]: > 1000 µM; kcat [9]: > 8 ×10⁻³ /s; Km [10]: 53 µM; kcat [10]: 2.81 s⁻¹

B2: Beta-lactamase (Enterobacter cloacae), P05364 (protein)
chain: MMRKSLCCALLLGISCSALATPVSEKQLAEVVANTITPLMKAQSVPGMAVAVIYQGKPHYYTFGKADIAANKPVTPQTLFELGSISKTFTGVLGGDAIARGEISLDDAVTRYWPQLTGKQWQGIRMLDLATYTAGGLPLQVPDEVTDNASLLRFYQNWQPQWKPGTTRLYANASIGLFGALAVKPSGMPYEQAMTTRVLKPLKLDHTWINVPKAEEAHYAWGYRDGKAVRVSPGMLDAQAYGVKTNVQDMANWVMANMAPENVADASLKQGIALAQSRYWRIGSMYQGLGWEMLNWPVEANTVVEGSDSKVALAPLPVAEVNPPAPPVKASWVHKTGSTGGFGSYVAFIPEKQIGIVMLANTSYPNPARVEAAYHILEALQ
Question: What does the source list for B2?
Answer: Km [11]: > 1000 µM; kcat [11]: > 2.9 s⁻¹; Km [12]: 2.6 µM; kcat [12]: 0.05 s⁻¹; Km [13]: 700 µM; kcat [13]: 0.33 s⁻¹; Km [14]: 32 µM; kcat [14]: 0.25 s⁻¹; Km [15]: 60 µM; kcat [15]: 1.17 s⁻¹; Km [16]: 2500 µM; kcat [16]: 0.12 s⁻¹; Km [17]: 170 µM; kcat [17]: 41 s⁻¹; Km [18]: 1400 µM; kcat [18]: 0.41 s⁻¹; Km [19]: 2800 µM; kcat [19]: 6.6 s⁻¹; Km [20]: > 1000 µM; kcat [20]: > 7.4 s⁻¹; kcat/Km [21]: 2.9 ×10³ /s/M; kcat/Km [22]: 1.9 ×10⁴ /s/M; kcat/Km [23]: 4.7 ×10² /s/M; kcat/Km [24]: 7.9 ×10³ /s/M; kcat/Km [25]: 2.13 ×10⁴ /s/M; kcat/Km [26]: 50 M⁻¹ s⁻¹; kcat/Km [27]: 2.45 ×10⁵ /s/M; kcat/Km [28]: 290 M⁻¹ s⁻¹; kcat/Km [29]: 2.36 ×10³ /s/M; kcat/Km [30]: 7.4 ×10³ /s/M; kcat/Km [31]: 45 M⁻¹ s⁻¹

B3: D-alanyl-D-alanine carboxypeptidase (Streptomyces sp. R61), P15555 (protein)
chain: MVSGTVGRGTALGAVLLALLAVPAQAGTAAAADLPAPDDTGLQAVLHTALSQGAPGAMVRVDDNGTIHQLSEGVADRATGRAITTTDRFRVGSVTKSFSAVVLLQLVDEGKLDLDASVNTYLPGLLPDDRITVRQVMSHRSGLYDYTNDMFAQTVPGFESVRNKVFSYQDLITLSLKHGVTNAPGAAYSYSNTNFVVAGMLIEKLTGHSVATEYQNRIFTPLNLTDTFYVHPDTVIPGTHANGYLTPDEAGGALVDSTEQTVSWAQSAGAVISSTQDLDTFFSALMSGQLMSAAQLAQMQQWTTVNSTQGYGLGLRRRDLSCGISVYGHTGTVQGYYTYAFASKDGKRSVTALANTSNNVNVLNTMARTLESAFCGKPTTAKLRSATSSATTVERHEDIAPGIARD
Question: What does the source list for B3?
Answer: kcat/Km [32]: < 0.2 M⁻¹ s⁻¹; kcat/Km [33]: < 0.15 M⁻¹ s⁻¹; kcat/Km [34]: < 0.35 M⁻¹ s⁻¹; kcat/Km [35]: 2.37 ×10⁴ /s/M; kcat/Km [36]: 17.8 M⁻¹ s⁻¹; kcat/Km [37]: 70 M⁻¹ s⁻¹; kcat/Km [38]: 21 M⁻¹ s⁻¹; kcat/Km [39]: 1.31 ×10³ /s/M; kcat/Km [40]: 3.3 ×10⁴ /s/M; Km [41]: 320 µM; kcat [41]: 7.63 s⁻¹; Km [42]: > 200 µM; kcat [42]: > 3.6 ×10⁻³ /s; Km [43]: 104 µM; kcat [43]: 0.7 s⁻¹; Km [44]: > 200 µM; kcat [44]: > 4.2 ×10⁻³ /s; Km [45]: 90 µM; kcat [45]: 0.12 s⁻¹; Km [46]: 280 µM; kcat [46]: 9.4 s⁻¹
